What was measured:
[1] = test system: MCF-7 cells; experiment: MTT cytotoxicity assay, MCF-7; type: cell-based; details: for IC50: Homo sapiens, MCF7, 72 h, read-out: IC50 MCF-7; for fold more toxic to MCF-7 cells than ordinary VERO cells: selectivity VERO/MCF-7
Outline: (§1)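 ATCC cells in RPMI 1640 with 10% heat-inactivated FBS and penicillin/streptomycin, 37 °C, 5% CO2. Trypsinized cells seeded at 1000–2000 per well, grown 24 h, then exposed 72 h to free or Cs/PVA-nanogel-loaded test compound (0.1, 10, 100, 1000 μM). MTT 2 h, formazan dissolved in acidified isopropanol, A570 read. Viability expressed versus control; IC50 derived.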

[2] = test system: HepG2 cells; experiment: MTT cytotoxicity assay, HepG2; type: cell-based; details: for IC50: Homo sapiens, HepG2, 72 h, read-out: IC50 HepG2; for fold toxic to HepG-2 cells than ordinary VERO cells: selectivity VERO/HepG-2
Outline: as §1

[3] = molecular target: topo-II enzyme; experiment: In vitro topoisomerase II inhibitory activity; type: biochemical; details: read-out: Topo-II assay IC50
[4] = test system: calf thymus DNA; experiment: DNA/methyl green assay; details: read-out: DNA binding IC50; methyl green displacement, 24 h, pH 7.5
Outline: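 Calf thymus DNA (10 mg) and methyl green (20 mg) in 100 mL 0.05 M Tris–HCl pH 7.5 with 7.5 mM MgSO4, stirred 24 h at 37 °C. Ethanol solutions of test compounds at 10, 100 and 1000 μM were dried under vacuum in wells, then complex added. Incubated at room temperature in the dark; A642.5–645 read at 24 h, normalized to untreated complex; IC50 fitted. Doxorubicin control.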

[5] = test system: A549 cells; experiment: MTT cytotoxicity assay, A549; type: cell-based; details: for IC50: Homo sapiens, A549, 72 h, read-out: IC50 A549; for fold more toxic to A549 cells than VERO normal cells: selectivity VERO/A549
Outline: as §1

[6] = test system: HCT116 cells; experiment: MTT cytotoxicity assay, HCT116; type: cell-based; details: for IC50: Homo sapiens, HCT-116, 72 h, read-out: IC50 HCT116; for fold more toxic to HCT-116 cells than normal VERO cells: selectivity VERO/HCT-116

Row | IC50 [3] [µM] | IC50 [4] [µM] | Structure (SMILES) | IC50 [1] [µM] | fold more toxic to MCF-7 cells than ordinary VERO cells [1] [fold] | IC50 [2] [µM] | fold toxic to HepG-2 cells than ordinary VERO cells [2] [fold] | IC50 [5] [µM] | fold more toxic to A549 cells than VERO normal cells [5] [fold] | IC50 [6] [µM] | fold more toxic to HCT-116 cells than normal VERO cells [6] [fold]
1 | 1.31 ± 0.4 | 37 ± 3.9 | NC1=NN(C(=O)C=Cc2ccccc2)C(=O)C1N=Nc1ccccc1C(=O)O (stereo not drawn) [Compound 2, 2-((3-Amino-1-cinnamoyl-5-oxo-4,5-dihydro-1H-pyrazol-4-yl)diazenyl)benzoic acid] | 8.3 ± 0.5 | 7.19 | 8.8 ± 0.5 | 6.78 | 6.3 ± 0.5 | 9.48 | 10.6 ± 1.5 | 5.63
2 | 1.49 ± 0.4 | 38.6 ± 3.8 | NC1=NN(c2ccc([N+](=O)[O-])cc2[N+](=O)[O-])C(=O)C1N=Nc1ccccc1C(=O)O (stereo not drawn) [Compound 3, 2-((3-Amino-1-(2,4-dinitrophenyl)-5-oxo-4,5-dihydro-1H-pyrazol-4-yl)diazenyl)benzoic acid] | 8.65 ± 0.8 | 6.29 | 8.95 ± 0.5 | 6.08 | 6.1 ± 0.5 | 8.92 | 11 ± 1.1 | 4.95
3 | 1.2 ± 0.4 | 36 ± 3.5 | NC1=NC(=NS(=O)(=O)c2ccc(N)cc2)NC(=O)C1N=Nc1ccccc1C(=O)O (stereo not drawn) [Compound 4, 2-((4-Amino-2-(((4-aminophenyl)sulfonyl)imino)-6-oxo-1,2,5,6-tetrahydropyrimidin-5-yl)diazenyl)-benzoic acid] | 7.85 ± 0.5 | 7.32 | 7.12 ± 0.5 | 8.07 | 5.5 ± 0.5 | 10.44 | 9.77 ± 1.1 | 5.88
4 | 0.94 ± 0.4 | 31.3 ± 1.8 | COc1cccc2c1C(=O)c1c(O)c3c(c(O)c1C2=O)C[C@@](O)(C(=O)CO)C[C@@H]3O[C@H]1C[C@H](N)[C@H](O)[C@H](C)O1 [Doxorubicin, reference compound] |  |  |  |  | 8.54 ± 0.8 |  |  | 

Source: paper PMC11960622 (RSC Advances, 2025)
